# Measurements: ChEMBL document CHEMBL3992547, “Antimicrobial activity of rhodanine-3-acetic acid derivatives” (Bioorg Med Chem, 2017)
# Active and inactive are the calls of the source. No cut-off for these calls is given here.
# Experiments:
# [1] = test system: Candida tropicalis; experiment: Antifungal activity against Candida tropicalis 156 after 24 hrs by microdilution broth assay; type: functional; conditions: Candida tropicalis, 156, 24 h
# In short: (§1)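 Broth microdilution per CLSI M27-A3 and M38-A2 in RPMI 1640 with glutamine, buffered to pH 7.0 with MOPS. Compounds are diluted in DMSO. Final inoculum is 5 × 10³ CFU/mL for yeasts and 0.5–5 × 10⁴ CFU/mL for moulds. Plates are incubated in the dark at 35 °C in humid air and read visually and/or at 540 nm after 24 and 48 h. MIC is ≥80% growth reduction (IC₈₀) for yeasts and ≥50% (IC₅₀) for filamentous fungi.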
# [2] = test system: Nakaseomyces glabratus; experiment: Antifungal activity against Candida glabrata 20/I after 24 hrs by microdilution broth assay; type: functional; in short: as §1
# [3] = test system: Pseudomonas aeruginosa; experiment: Antibacterial activity against Pseudomonas aeruginosa CCM 1961 up to 500 uM incubated for 24 to 48 hrs under dark condition by microdilution broth assay; type: functional
# In short: (§2)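 Broth microdilution per M07-A07, modified, in Mueller-Hinton broth adjusted to pH 7.4 (±0.2). Inoculum is prepared in sterile water to McFarland 0.5 (1.5 × 10⁸ CFU/mL). Plates are incubated in the dark at 35 °C in humid air. MIC is read after 24 and 48 h as at least 95% growth reduction versus control (IC₉₅).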
# [4] = test system: Candida albicans; experiment: Antifungal activity against Candida albicans ATCC 44859 after 48 hrs by microdilution broth assay; type: functional; conditions: ATCC 44859, 48 h; in short: as §1
# [5] = test system: Trichophyton mentagrophytes; experiment: Antifungal activity against Trichophyton mentagrophytes 445 after 72 hrs by microdilution broth assay; type: functional; conditions: Trichophyton mentagrophytes, 445, 72 h
# In short: (§3)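 Broth microdilution per CLSI M38-A2 in RPMI 1640 with glutamine, buffered to pH 7.0 with MOPS, with DMSO as diluent. Final inoculum is 0.5–5 × 10⁴ CFU/mL. Plates are incubated in the dark at 35 °C in humid air and read visually and/or at 540 nm after 72 and 120 h. MIC is at least 50% growth reduction versus control.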
# [6] = test system: Candida albicans; experiment: Antifungal activity against Candida albicans ATCC 44859 after 24 hrs by microdilution broth assay; type: functional; conditions: ATCC 44859, 24 h; in short: as §1
# [7] = test system: Klebsiella pneumoniae; experiment: Antibacterial activity against ESBL positive Klebsiella pneumoniae J 14368/08 up to 500 uM incubated for 24 to 48 hrs under dark condition by microdilution broth assay; type: functional; in short: as §2
# [8] = test system: Mycobacterium kansasii; experiment: Antimycobacterial activity against Mycobacterium kansasii isolate 6509/96 after 21 days by micromethod; type: functional; conditions: isolate 6509/96, 504 h
# [9] = test system: Aspergillus fumigatus; experiment: Antifungal activity against Aspergillus fumigatus 231 after 48 hrs by microdilution broth assay; type: functional; conditions: Aspergillus fumigatus, 231, 48 h; in short: as §1
# [10] = Solubility of the compound in Sula's semisynthetic medium up to 1 mM; type: physicochemical
# [11] = test system: Trichophyton mentagrophytes; experiment: Antifungal activity against Trichophyton mentagrophytes 445 after 120 hrs by microdilution broth assay; type: functional; conditions: Trichophyton mentagrophytes, 445, 120 h; in short: as §3
# [12] = test system: Trichosporon asahii; experiment: Antifungal activity against Trichosporon asahii 1188 after 48 hrs by microdilution broth assay; type: functional; conditions: Trichosporon asahii, 1188, 48 h; in short: as §1
# [13] = test system: Mycobacterium avium; experiment: Antimycobacterial activity against Mycobacterium avium 330/88 measured after 14 days by micromethod; type: functional; conditions: 330/88, 336 h
# [14] = test system: Mycobacterium kansasii; experiment: Antimycobacterial activity against Mycobacterium kansasii isolate 6509/96 after 7 days by micromethod; type: functional; conditions: isolate 6509/96, 168 h
# [15] = test system: Candida tropicalis; experiment: Antifungal activity against Candida tropicalis 156 after 48 hrs by microdilution broth assay; type: functional; conditions: Candida tropicalis, 156, 48 h; in short: as §1
# [16] = test system: Mycobacterium kansasii; experiment: Antimycobacterial activity against Mycobacterium kansasii isolate 235/80 after 14 days by micromethod; type: functional; conditions: isolate 235/80, 336 h
# [17] = test system: Trichosporon asahii; experiment: Antifungal activity against Trichosporon asahii 1188 after 24 hrs by microdilution broth assay; type: functional; conditions: Trichosporon asahii, 1188, 24 h; in short: as §1
# [18] = test system: Aspergillus fumigatus; experiment: Antifungal activity against Aspergillus fumigatus 231 after 24 hrs by microdilution broth assay; type: functional; conditions: Aspergillus fumigatus, 231, 24 h; in short: as §1
# [19] = test system: Nakaseomyces glabratus; experiment: Antifungal activity against Candida glabrata 20/I after 48 hrs by microdilution broth assay; type: functional; in short: as §1
# [20] = test system: Pichia kudriavzevii; experiment: Antifungal activity against Candida krusei E28 after 24 to 48 hrs hrs by microdilution broth assay; type: functional; in short: as §1
# [21] = test system: Lichtheimia corymbifera; experiment: Antifungal activity against Absidia corymbifera 272 after 24 to 48 hrs hrs by microdilution broth assay; type: functional; in short: as §1
# [22] = test system: Mycobacterium tuberculosis; experiment: Antimycobacterial activity against Mycobacterium tuberculosis H37Rv 331/88 measured after 21 days by micromethod; type: functional; conditions: H37Rv 331/88, 504 h
# [23] = test system: Mycobacterium tuberculosis; experiment: Antimycobacterial activity against Mycobacterium tuberculosis H37Rv 331/88 measured after 14 days by micromethod; type: functional; conditions: H37Rv 331/88, 336 h
# [24] = test system: Mycobacterium kansasii; experiment: Antimycobacterial activity against Mycobacterium kansasii isolate 6509/96 after 14 days by micromethod; type: functional; conditions: isolate 6509/96, 336 h
# [25] = test system: Klebsiella pneumoniae; experiment: Antibacterial activity against Klebsiella pneumoniae D 11750/08 up to 500 uM incubated for 24 to 48 hrs under dark condition by microdilution broth assay; type: functional; in short: as §2
# [26] = test system: Mycobacterium kansasii; experiment: Antimycobacterial activity against Mycobacterium kansasii isolate 235/80 after 7 days by micromethod; type: functional; conditions: isolate 235/80, 168 h
# [27] = test system: Mycobacterium avium; experiment: Antimycobacterial activity against Mycobacterium avium 330/88 measured after 21 days by micromethod; type: functional; conditions: 330/88, 504 h
# [28] = test system: Mycobacterium kansasii; experiment: Antimycobacterial activity against Mycobacterium kansasii isolate 235/80 after 21 days by micromethod; type: functional; conditions: isolate 235/80, 504 h
# [29] = test system: Staphylococcus aureus; experiment: Antibacterial activity against methicillin-resistant Staphylococcus aureus H 5996/08 incubated for 24 hrs under dark condition by microdilution broth assay; type: functional; conditions: H 5996/08, 24 h
# In short: (§4)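 Microdilution broth method modified per M07-A07, in Mueller-Hinton broth adjusted to pH 7.4 (±0.2). Inoculum made in sterile water to 0.5 McFarland (1.5 × 10⁸ CFU/mL). Plates incubated in the dark at 35 °C in a humid atmosphere, with reads at 24 and 48 h. MIC taken as at least 95% growth reduction (IC₉₅) versus control.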
# [30] = test system: Staphylococcus epidermidis; experiment: Antibacterial activity against Staphylococcus epidermidis H 6966/08 incubated for 24 hrs under dark condition by microdilution broth assay; type: functional; conditions: H 6966/08, 24 h; in short: as §2
# [31] = test system: Staphylococcus aureus; experiment: Antibacterial activity against methicillin-resistant Staphylococcus aureus H 5996/08 incubated for 48 hrs under dark condition by microdilution broth assay; type: functional; conditions: H 5996/08, 48 h; in short: as §4
# [32] = test system: Staphylococcus aureus; experiment: Antibacterial activity against Staphylococcus aureus CCM 4516/08 incubated for 48 hrs under dark condition by microdilution broth assay; type: functional; conditions: CCM 4516/08, 48 h; in short: as §2
# [33] = test system: Staphylococcus epidermidis; experiment: Antibacterial activity against Staphylococcus epidermidis H 6966/08 incubated for 48 hrs under dark condition by microdilution broth assay; type: functional; conditions: H 6966/08, 48 h; in short: as §2
# [34] = test system: Escherichia coli; experiment: Antibacterial activity against Escherichia coli CCM 4517 incubated for 48 hrs under dark condition by microdilution broth assay; type: functional; conditions: CCM 4517, 48 h; in short: as §2
# [35] = test system: Staphylococcus aureus; experiment: Antibacterial activity against Staphylococcus aureus CCM 4516/08 incubated for 24 hrs under dark condition by microdilution broth assay; type: functional; conditions: CCM 4516/08, 24 h; in short: as §2
# [36] = test system: Enterococcus; experiment: Antibacterial activity against Enterococcus sp. J 14365/08 incubated for 24 hrs under dark condition by microdilution broth assay; conditions: J 14365/08, 24 h
# [37] = test system: Enterococcus; experiment: Antibacterial activity against Enterococcus sp. J 14365/08 incubated for 48 hrs under dark condition by microdilution broth assay; conditions: J 14365/08, 48 h
# [38] = test system: Escherichia coli; experiment: Antibacterial activity against Escherichia coli CCM 4517 incubated for 24 hrs under dark condition by microdilution broth assay; type: functional; conditions: CCM 4517, 24 h; in short: as §2
SMILES,Activity [3],Activity [7],MIC [8] [µM],solubility [10],MIC [13] [µM],MIC [14] [µM],MIC [16] [µM],Activity [20],Activity [21],MIC [22] [µM],MIC [23] [µM],MIC [24] [µM],Activity [25],MIC [26] [µM],MIC [27] [µM],MIC [28] [µM],MIC95 [29] [µM],MIC95 [30] [µM],MIC95 [31] [µM],MIC95 [32] [µM],also measured
O=C(CN1C(=O)CSC1=S)Oc1ccc(Cl)cc1,inactive,inactive,500,Soluble,1000,250,500,inactive,inactive,500,250,500,inactive,250,1000,1000,–,–,–,–,MIC80 [1]: > 500 µM; MIC80 [2]: > 500 µM; MIC80 [4]: > 500 µM; MIC50 [5]: 500 µM; MIC80 [6]: > 500 µM; MIC50 [9]: > 500 µM; MIC50 [11]: 500 µM; MIC80 [12]: > 500 µM; MIC80 [15]: > 500 µM; MIC80 [17]: > 500 µM; MIC50 [18]: > 500 µM; MIC80 [19]: > 500 µM
O=C(CN1C(=O)CSC1=S)Nc1ccc([N+](=O)[O-])cc1,inactive,inactive,1000,Soluble,1000,500,500,inactive,inactive,500,500,500,inactive,500,1000,1000,500,250,500,500,MIC95 [33]: 250 µM; MIC95 [34]: > 500 µM; MIC95 [35]: 500 µM; MIC95 [36]: 250 µM; MIC95 [37]: 250 µM; MIC95 [38]: > 500 µM
O=C(O)CN1C(=O)/C(=C/c2cc(Br)ccc2O)SC1=S,inactive,inactive,250,Soluble,62.5,62.5,62.5,inactive,inactive,62.5,32,125,inactive,62.5,62.5,62.5,125,62.5,125,250,MIC95 [33]: 62.5 µM; MIC95 [34]: 500 µM; MIC95 [35]: 250 µM; MIC95 [36]: 500 µM; MIC95 [37]: 500 µM; MIC95 [38]: 500 µM
O=C(CN1C(=O)/C(=C/c2cc(Br)ccc2O)SC1=S)Nc1ccc(Cl)cc1,inactive,inactive,500,Soluble,500,125,> 500,inactive,inactive,62.5,32,250,inactive,500,500,> 500,500,500,500,500,MIC95 [33]: 500 µM; MIC95 [34]: > 500 µM; MIC95 [35]: 500 µM; MIC95 [36]: 500 µM; MIC95 [37]: 500 µM; MIC95 [38]: > 500 µM
